{"source": "ChEMBL document CHEMBL3259728", "about": "“Design, synthesis and biological evaluation of some novel substituted quinazolines as antitumor agents” (2014)", "type_in_all_cases": "functional", "key": {"[1]": {"test": "Growth inhibition of human OVCAR4 cells assessed as cell growth at 10^-8 M after 48 hrs by SRB assay", "settings": "OVCAR-4, 48 h, read-out: Activity"}, "[2]": {"system": "MCF7", "test": "Growth inhibition of human MCF7 cells assessed as cell growth at 10^-5 M after 48 hrs by SRB assay", "settings": "MCF7, 48 h, read-out: Activity"}, "[3]": {"system": "SK-MEL-5", "test": "Cytotoxicity against human SK-MEL-5 cells after 48 hrs by SRB assay", "settings": "SK-MEL-5, 48 h", "outline": "(§1)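 NCI 60-cell-line panel of human tumour lines from nine cancer types. Continuous 48 h exposure at five 10-fold dilutions from 10^-4 to 10^-8 M, with 5-FU as positive control. SRB protein stain read spectrophotometrically at time zero, untreated control and each concentration. GI50, TGI and LC50 were derived from the [(Ti−Tz)/(C−Tz)]×100 growth relations, and out-of-range values are given as > or < the tested limits.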"}, "[4]": {"test": "Growth inhibition of human NCI-ADR-RES cells assessed as cell growth at 10^-7 M after 48 hrs by SRB assay", "settings": "read-out: Activity"}, "[5]": {"system": "A498", "test": "Growth inhibition of human A498 cells assessed as cell growth at 10^-8 M after 48 hrs by SRB assay", "settings": "A498, 48 h, read-out: Activity", "outline": "(§2)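 Five-dose NCI panel protocol. Each dose (10^-4 to 10^-8 M, 10-fold steps) was given as 48 h continuous exposure, and protein was measured by SRB staining. Percentage growth at each level is [(Ti−Tz)/(C−Tz)]×100, where Tz is time-zero absorbance and C is untreated control.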"}, "[6]": {"system": "NCI-H23", "test": "Growth inhibition of human NCI-H23 cells assessed as cell growth at 10^-5 M after 48 hrs by SRB assay", "settings": "NCI-H23, 48 h, read-out: Activity"}, "[7]": {"system": "PC-3", "test": "Growth inhibition of human PC3 cells assessed as cell growth at 10^-8 M after 48 hrs by SRB assay", "settings": "PC-3, 48 h, read-out: Activity"}, "[8]": {"system": "SNB-19", "test": "Growth inhibition of human SNB19 cells assessed as cell growth at 10^-6 M after 48 hrs by SRB assay", "settings": "SNB-19, 48 h, read-out: Activity"}, "[9]": {"test": "Growth inhibition of human HCC2998 cells assessed as cell growth at 10^-4 M after 48 hrs by SRB assay", "settings": "HCC 2998, 48 h, read-out: Activity"}, "[10]": {"system": "COLO 205", "test": "Cytotoxicity against human COLO205 cells after 48 hrs by SRB assay", "settings": "COLO 205, 48 h", "outline": "as §1"}, "[11]": {"system": "SK-OV-3", "test": "Growth inhibition of human SKOV3 cells assessed as cell growth at 10^-8 M after 48 hrs by SRB assay", "settings": "SK-OV-3, 48 h, read-out: Activity"}, "[12]": {"system": "U-251", "test": "Growth inhibition of human U251 cells assessed as cell growth at 10^-6 M after 48 hrs by SRB assay", "settings": "U-251, 48 h, read-out: Activity"}, "[13]": {"system": "KM12", "test": "Growth inhibition of human KM12 cells assessed as cell growth at 10^-4 M after 48 hrs by SRB assay", "settings": "KM12, 48 h, read-out: Activity"}, "[14]": {"system": "NCI-H23", "test": "Growth inhibition of human NCI-H23 cells assessed as cell growth at 10^-6 M after 48 hrs by SRB assay", "settings": "NCI-H23, 48 h, read-out: Activity"}, "[15]": {"system": "MDA-MB-231", "test": "Growth inhibition of human MDA-MB-231 cells assessed as cell growth at 10^-7 M after 48 hrs by SRB assay", "settings": "MDA-MB-231, 48 h, read-out: Activity"}, "[16]": {"system": "NCI-H226", "test": "Growth inhibition of human NCI-H226 cells assessed as cell growth at 10^-4 M after 48 hrs by SRB assay", "settings": "NCI-H226, 48 h, read-out: Activity"}, "[17]": {"test": "Growth inhibition of human OVCAR4 cells assessed as cell growth at 10^-5 M after 48 hrs by SRB assay", "settings": "OVCAR-4, 48 h, read-out: Activity"}, "[18]": {"system": "HCT-116", "test": "Cytotoxicity against human HCT116 cells after 48 hrs by SRB assay", "settings": "HCT-116, 48 h", "outline": "as §1"}, "[19]": {"system": "SK-MEL-28", "test": "Cytotoxicity against human SK-MEL-28 cells after 48 hrs by SRB assay", "settings": "SK-MEL-28, 48 h", "outline": "as §1"}, "[20]": {"system": "SF-268", "test": "Growth inhibition of human SF268 cells assessed as cell growth at 10^-6 M after 48 hrs by SRB assay", "settings": "SF-268, 48 h, read-out: Activity"}, "[21]": {"system": "SNB-19", "test": "Growth inhibition of human SNB19 cells assessed as cell growth at 10^-8 M after 48 hrs by SRB assay", "settings": "SNB-19, 48 h, read-out: Activity"}, "[22]": {"system": "CCRF-CEM", "test": "Growth inhibition of human CCRF-CEM cells assessed as cell growth at 10^-5 M after 48 hrs by SRB assay", "settings": "read-out: Activity", "outline": "as §2"}, "[23]": {"system": "ACHN", "test": "Growth inhibition of human ACHN cells assessed as cell growth at 10^-7 M after 48 hrs by SRB assay", "settings": "read-out: Activity", "outline": "as §2"}, "[24]": {"system": "HOP-62", "test": "Growth inhibition of human HOP62 cells assessed as cell growth at 10^-8 M after 48 hrs by SRB assay", "settings": "HOP-62, 48 h, read-out: Activity"}, "[25]": {"system": "MCF7", "test": "Growth inhibition of human MCF7 cells assessed as cell growth at 10^-7 M after 48 hrs by SRB assay", "settings": "MCF7, 48 h, read-out: Activity"}, "[26]": {"system": "RXF 393", "test": "Cytotoxicity against human RXF393 cells after 48 hrs by SRB assay", "settings": "RXF 393, 48 h", "outline": "as §1"}, "[27]": {"system": "HT-29", "test": "Growth inhibition of human HT-29 cells assessed as cell growth at 10^-4 M after 48 hrs by SRB assay", "settings": "HT-29, 48 h, read-out: Activity"}, "[28]": {"system": "A498", "test": "Growth inhibition of human A498 cells assessed as cell growth at 10^-5 M after 48 hrs by SRB assay", "settings": "A498, 48 h, read-out: Activity", "outline": "as §2"}, "[29]": {"test": "Growth inhibition of human HCC2998 cells assessed as cell growth at 10^-8 M after 48 hrs by SRB assay", "settings": "HCC 2998, 48 h, read-out: Activity"}, "[30]": {"test": "Growth inhibition of human OVCAR3 cells assessed as cell growth at 10^-7 M after 48 hrs by SRB assay", "settings": "OVCAR-3, 48 h, read-out: Activity"}, "[31]": {"settings": "read-out: LC50 (the source's name)"}, "[32]": {"settings": "read-out: pLC50 (the source's name) (converted)"}}}
{"smiles": "Cc1ccc(-c2nc3ccc(Cl)cc3c(=O)n2/N=C/c2ccccc2)cc1", "values": [{"measurement": "growth at 0.01 µM", "setting": "[1]", "result": 95, "unit": "%"}, {"measurement": "growth at 10 µM", "setting": "[2]", "result": 59, "unit": "%"}, {"measurement": "GI50", "setting": "[3]; read-out: GI50", "result": 20, "unit": "µM"}, {"measurement": "CC50", "setting": "[3]; [31]", "result": "> 100", "unit": "µM"}, {"measurement": "TGI", "setting": "[3]; read-out: TGI", "result": "> 100", "unit": "µM"}, {"measurement": "GI50", "setting": "[3]; read-out: pGI50 (converted)", "result": 20, "unit": "µM"}, {"measurement": "CC50", "setting": "[3]; [32]", "result": "> 100", "unit": "µM"}, {"measurement": "TGI", "setting": "[3]; read-out: pTGI", "result": "> 100", "unit": "µM"}, {"measurement": "growth at 0.1 µM", "setting": "[4]", "result": 95, "unit": "%"}, {"measurement": "growth at 0.01 µM", "setting": "[5]", "result": 88, "unit": "%"}, {"measurement": "growth at 10 µM", "setting": "[6]", "result": 65, "unit": "%"}, {"measurement": "growth at 0.01 µM", "setting": "[7]", "result": 92, "unit": "%"}, {"measurement": "growth at 1 µM", "setting": "[8]", "result": 88, "unit": "%"}, {"measurement": "growth at 100 µM", "setting": "[9]", "result": 88, "unit": "%"}, {"measurement": "GI50", "setting": "[10]; read-out: GI50", "result": 9, "unit": "µM"}, {"measurement": "LC50 (concentration killing 50% of cells)", "setting": "[10]; read-out: LC50", "result": "> 100", "unit": "µM"}, {"measurement": "TGI", "setting": "[10]; read-out: TGI", "result": "> 100", "unit": "µM"}, {"measurement": "GI50", "setting": "[10]; read-out: pGI50 (converted)", "result": 8.91, "unit": "µM"}, {"measurement": "LC50 (concentration killing 50% of cells)", "setting": "[10]; read-out: pLC50 (converted)", "result": "> 100", "unit": "µM"}, {"measurement": "TGI", "setting": "[10]; read-out: pTGI", "result": "> 100", "unit": "µM"}, {"measurement": "growth at 0.01 µM", "setting": "[11]", "result": 98, "unit": "%"}, {"measurement": "growth at 1 µM", "setting": "[12]", "result": 93, "unit": "%"}, {"measurement": "growth at 100 µM", "setting": "[13]", "result": 63, "unit": "%"}, {"measurement": "growth at 1 µM", "setting": "[14]", "result": 87, "unit": "%"}, {"measurement": "growth at 0.1 µM", "setting": "[15]", "result": 99, "unit": "%"}, {"measurement": "growth at 100 µM", "setting": "[16]", "result": 18, "unit": "%"}, {"measurement": "growth at 10 µM", "setting": "[17]", "result": 23, "unit": "%"}, {"measurement": "GI50", "setting": "[18]; read-out: GI50", "result": 5.51, "unit": "µM"}, {"measurement": "CC50", "setting": "[18]; [31]", "result": "> 100", "unit": "µM"}, {"measurement": "TGI", "setting": "[18]; read-out: TGI", "result": "> 100", "unit": "µM"}, {"measurement": "GI50", "setting": "[18]; read-out: pGI50 (converted)", "result": 5.5, "unit": "µM"}, {"measurement": "CC50", "setting": "[18]; [32]", "result": "> 100", "unit": "µM"}, {"measurement": "TGI", "setting": "[18]; read-out: pTGI", "result": "> 100", "unit": "µM"}, {"measurement": "GI50", "setting": "[19]; read-out: GI50", "result": 20.6, "unit": "µM"}, {"measurement": "CC50", "setting": "[19]; [31]", "result": "> 100", "unit": "µM"}, {"measurement": "TGI", "setting": "[19]; read-out: TGI", "result": "> 100", "unit": "µM"}, {"measurement": "GI50", "setting": "[19]; read-out: pGI50 (converted)", "result": 20.4, "unit": "µM"}, {"measurement": "CC50", "setting": "[19]; [32]", "result": "> 100", "unit": "µM"}, {"measurement": "TGI", "setting": "[19]; read-out: pTGI", "result": "> 100", "unit": "µM"}, {"measurement": "growth at 1 µM", "setting": "[20]", "result": 90, "unit": "%"}, {"measurement": "growth at 0.01 µM", "setting": "[21]", "result": 96, "unit": "%"}, {"measurement": "growth at 10 µM", "setting": "[22]", "result": 86, "unit": "%"}, {"measurement": "growth at 0.1 µM", "setting": "[23]", "result": 88, "unit": "%"}, {"measurement": "growth at 0.01 µM", "setting": "[24]", "result": 97, "unit": "%"}, {"measurement": "growth at 0.1 µM", "setting": "[25]", "result": 90, "unit": "%"}, {"measurement": "GI50", "setting": "[26]; read-out: GI50", "result": 6.46, "unit": "µM"}, {"measurement": "CC50", "setting": "[26]; [31]", "result": "> 100", "unit": "µM"}, {"measurement": "TGI", "setting": "[26]; read-out: TGI", "result": "> 100", "unit": "µM"}, {"measurement": "GI50", "setting": "[26]; read-out: pGI50 (converted)", "result": 6.46, "unit": "µM"}, {"measurement": "CC50", "setting": "[26]; [32]", "result": "> 100", "unit": "µM"}, {"measurement": "TGI", "setting": "[26]; read-out: pTGI", "result": "> 100", "unit": "µM"}, {"measurement": "growth at 100 µM", "setting": "[27]", "result": 45, "unit": "%"}, {"measurement": "growth at 10 µM", "setting": "[28]", "result": 40, "unit": "%"}, {"measurement": "growth at 0.01 µM", "setting": "[29]", "result": 102, "unit": "%"}, {"measurement": "growth at 0.1 µM", "setting": "[30]", "result": 96, "unit": "%"}]}
